According to ChEMBL document CHEMBL4819005, “Design, synthesis, and in vitro and in vivo anti-angiogenesis study of a novel vascular endothelial growth factor receptor-2 (VEGFR-2) inhibitor based on 1,2,3-triazole scaffold” (Eur J Med Chem, 2021):
The source made the active and inactive calls. The calls are words filed in the database; no cut-off is given here.

Assays:
HT-29 = experiment: cells; conditions: Homo sapiens, HT-29, 24 h
MKN-45 = experiment: cells; conditions: Homo sapiens, MKN-45, 24 h
HUVEC [1] = experiment: cells; conditions: Homo sapiens, 24 h
[2] = target: Vascular endothelial growth factor receptor 2 (Homo sapiens, UniProt P35968); experiment: Inhibition of recombinant human His-tagged VEGFR2 expressed in Baculovirus expression system using ADP-Glo as substrate measured after 30 mins in presence of ATP by ADP-Glo kinase assay
Danio rerio [3] = organism: Danio rerio; conditions: dose 40.0 mg/L, time 24.0 hrs
HUVEC [4] = experiment: Anti-angiogenesis activity against HUVEC cells assessed as inhibition of tube formation at 0.2 to 0.8 uM measured after 6 hrs by microscopic method; type: functional, cell-based; conditions: Homo sapiens, dose 0.2-0.8 µM
Outline: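 HUVECs exposed to 0, 0.2, 0.4 or 0.8 μM compound, then collected. 1×10⁴ cells seeded on Matrigel and cultured 6 h. Tubes photographed under microscope and total tube length quantified.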

HUVEC [5] = experiment: Anti-angiogenesis activity against HUVEC cells assessed as inhibition of cell migration measured after 24 hrs by Transwell assay; type: functional, cell-based; conditions: Homo sapiens, dose 0.2-0.8 µM
Outline: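 HUVECs pretreated 24 h in serum-free DMEM with 0, 0.2, 0.4 or 0.8 μM compound, then counted. 1×10^4 cells placed in upper transwell chamber (8 µm pores), lower chamber DMEM with 20% serum. After 24 h, filters fixed in methanol and stained with 0.1% crystal violet. Migrated cells on lower surface counted by microscopy.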

Danio rerio [6] = organism: Danio rerio; conditions: dose 20.0 mg/L, time 24.0 hrs

Chain of Vascular endothelial growth factor receptor 2 (P35968 whole entry): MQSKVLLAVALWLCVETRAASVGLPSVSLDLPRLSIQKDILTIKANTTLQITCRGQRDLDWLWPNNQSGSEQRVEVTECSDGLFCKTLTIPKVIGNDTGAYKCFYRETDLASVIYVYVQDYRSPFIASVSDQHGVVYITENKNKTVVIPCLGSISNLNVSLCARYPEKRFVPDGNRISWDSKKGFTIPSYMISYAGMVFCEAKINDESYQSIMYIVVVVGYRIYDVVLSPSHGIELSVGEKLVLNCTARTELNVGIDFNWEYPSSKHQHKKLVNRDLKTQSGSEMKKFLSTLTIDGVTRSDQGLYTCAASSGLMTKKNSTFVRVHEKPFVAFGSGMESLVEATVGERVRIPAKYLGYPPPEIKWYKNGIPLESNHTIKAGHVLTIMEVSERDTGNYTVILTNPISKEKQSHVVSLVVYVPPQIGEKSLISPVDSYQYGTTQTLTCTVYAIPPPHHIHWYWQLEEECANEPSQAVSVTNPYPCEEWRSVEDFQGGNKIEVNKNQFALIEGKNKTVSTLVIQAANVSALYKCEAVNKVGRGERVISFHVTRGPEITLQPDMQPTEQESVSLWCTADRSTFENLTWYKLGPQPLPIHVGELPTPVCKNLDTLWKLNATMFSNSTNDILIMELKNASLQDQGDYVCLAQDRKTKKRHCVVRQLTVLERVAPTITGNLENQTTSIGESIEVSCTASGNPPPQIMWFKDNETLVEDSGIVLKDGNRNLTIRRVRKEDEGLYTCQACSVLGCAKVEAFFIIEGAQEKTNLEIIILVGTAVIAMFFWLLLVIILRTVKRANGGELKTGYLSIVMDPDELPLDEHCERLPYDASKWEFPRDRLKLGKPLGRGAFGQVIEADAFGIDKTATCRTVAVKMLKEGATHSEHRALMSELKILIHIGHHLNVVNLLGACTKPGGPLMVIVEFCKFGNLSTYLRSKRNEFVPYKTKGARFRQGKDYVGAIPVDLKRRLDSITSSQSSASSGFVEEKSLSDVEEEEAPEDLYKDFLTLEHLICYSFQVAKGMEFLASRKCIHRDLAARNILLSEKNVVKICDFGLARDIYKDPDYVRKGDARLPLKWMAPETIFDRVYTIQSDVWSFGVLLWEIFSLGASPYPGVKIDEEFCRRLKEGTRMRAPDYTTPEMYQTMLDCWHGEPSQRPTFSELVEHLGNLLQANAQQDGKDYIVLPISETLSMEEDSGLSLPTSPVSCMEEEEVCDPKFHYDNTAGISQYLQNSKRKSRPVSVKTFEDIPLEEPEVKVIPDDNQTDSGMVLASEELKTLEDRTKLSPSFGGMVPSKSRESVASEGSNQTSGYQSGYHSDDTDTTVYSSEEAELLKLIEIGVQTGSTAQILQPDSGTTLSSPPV

## N#Cc1ccc(-n2cc(-c3ccc(C=C4C(=O)Nc5ccc(F)cc54)cc3)nn2)cc1
HT-29
  IC50: > 20 µM
MKN-45
  IC50: > 20 µM
HUVEC [1]
  IC50: > 20 µM
[2]
  IC50: 0.19 µM

## N#Cc1cccc(-n2cc(-c3ccc(/C=C4\C(=O)Nc5ccc(F)cc54)cc3)nn2)c1
HT-29
  IC50: > 20 µM
MKN-45
  IC50: > 20 µM
HUVEC [1]
  IC50: > 20 µM
[2]
  IC50: 0.193 µM

## Cc1ccc(-n2cc(-c3ccc(/C=C4\C(=O)Nc5ccc(F)cc54)cc3)nn2)cc1
HT-29
  IC50: 3.98 µM
MKN-45
  IC50: 34.6 µM
HUVEC [1]
  IC50: 13.8 µM

## Cc1cccc(-n2cc(-c3ccc(/C=C4\C(=O)Nc5ccccc54)cc3)nn2)c1
HT-29
  IC50: 3.94 µM
MKN-45
  IC50: 4.69 µM
HUVEC [1]
  IC50: 13.7 µM

## CCN(CC)CCNC(=O)c1c(C)[nH]c(/C=C2\C(=O)Nc3ccc(F)cc32)c1C [SUNITINIB]
HT-29
  IC50: 10.3 µM
MKN-45
  IC50: 9.25 µM
HUVEC [1]
  IC50: 6.37 µM

## Cc1ccccc1-n1cc(-c2ccc(C=C3C(=O)Nc4ccc(F)cc43)cc2)nn1
HT-29
  IC50: 5.87 µM
MKN-45
  IC50: 7.21 µM
HUVEC [1]
  IC50: 8.63 µM

## O=C1Nc2ccc(F)cc2/C1=C/c1ccc(-c2cn(-c3ccc(Cl)c(C(F)(F)F)c3)nn2)cc1
HT-29
  IC50: 16.5 µM
MKN-45
  IC50: > 20 µM
HUVEC [1]
  IC50: > 20 µM
[2]
  IC50: 0.169 µM

## O=C1Nc2ccc(F)cc2C1=Cc1ccc(-c2cn(-c3ccccc3)nn2)cc1
HT-29
  IC50: 8.12 µM
MKN-45
  IC50: 11.1 µM
HUVEC [1]
  IC50: 13.7 µM

## O=C1Nc2ccccc2/C1=C/c1ccc(-c2cn(-c3ccccc3)nn2)cc1
HT-29
  IC50: 7.07 µM
MKN-45
  IC50: 11.6 µM
HUVEC [1]
  IC50: 12.7 µM

## Cc1cccc(-n2cc(-c3ccc(/C=C4\C(=O)Nc5ccc(F)cc54)cc3)nn2)c1
HT-29
  IC50: 7.32 µM
MKN-45
  IC50: 6.81 µM
HUVEC [1]
  IC50: 9.88 µM

## O=C1Nc2ccccc2/C1=C/c1ccc(-c2cn(-c3ccc(Cl)c(C(F)(F)F)c3)nn2)cc1
HT-29
  IC50: 9.67 µM
MKN-45
  IC50: 8.89 µM
HUVEC [1]
  IC50: > 20 µM
[2]
  IC50: 0.108 µM

## O=C1Nc2ccc(F)cc2C1=Cc1ccc(-c2cn(-c3ccc(Cl)cc3)nn2)cc1
HT-29
  IC50: 11.2 µM
MKN-45
  IC50: 15.8 µM
HUVEC [1]
  IC50: 19.6 µM
[2]
  IC50: 0.17 µM

## N#Cc1cccc(-n2cc(-c3ccc(/C=C4\C(=O)Nc5ccccc54)cc3)nn2)c1
HT-29
  IC50: > 20 µM
MKN-45
  IC50: > 20 µM
HUVEC [1]
  IC50: > 20 µM
[2]
  IC50: > 0.2 µM

## N#Cc1ccccc1-n1cc(-c2ccc(/C=C3\C(=O)Nc4ccccc43)cc2)nn1
HT-29
  IC50: 14.4 µM
MKN-45
  IC50: 14.6 µM
HUVEC [1]
  IC50: 19.7 µM
[2]
  IC50: 0.169 µM

## O=C1Nc2ccc(F)cc2/C1=C/c1ccc(-c2cn(-c3cccc(Cl)c3)nn2)cc1
HT-29
  IC50: 10.5 µM
MKN-45
  IC50: 14.1 µM
HUVEC [1]
  IC50: 19.4 µM
[2]
  IC50: 0.186 µM

## O=C1Nc2ccc(F)cc2/C1=C/c1ccc(-c2cn(-c3ccccc3Cl)nn2)cc1
HT-29
  IC50: 5.95 µM
MKN-45
  IC50: 7.54 µM
HUVEC [1]
  IC50: 18.2 µM
[2]
  IC50: 0.12 µM

## O=C1Nc2ccccc2/C1=C/c1ccc(-c2cn(-c3ccc(Cl)cc3)nn2)cc1
HT-29
  IC50: 14 µM
MKN-45
  IC50: 16.2 µM
HUVEC [1]
  IC50: 18.2 µM
[2]
  IC50: 0.163 µM

## O=C1Nc2ccccc2/C1=C/c1ccc(-c2cn(-c3ccc(F)cc3)nn2)cc1
HT-29
  IC50: 17.7 µM
MKN-45
  IC50: 16.7 µM
HUVEC [1]
  IC50: 14.7 µM
[2]
  IC50: 0.199 µM

## O=C1Nc2ccc(F)cc2/C1=C/c1ccc(-c2cn(-c3cccc(F)c3)nn2)cc1
HT-29
  IC50: 13 µM
MKN-45
  IC50: 8.19 µM
HUVEC [1]
  IC50: 17.2 µM
[2]
  IC50: 0.171 µM

## O=C1Nc2ccccc2/C1=C/c1ccc(-c2cn(-c3cccc(Cl)c3)nn2)cc1
HT-29
  IC50: > 20 µM
MKN-45
  IC50: > 20 µM
HUVEC [1]
  IC50: > 20 µM
[2]
  IC50: > 0.2 µM

## Cc1ccccc1-n1cc(-c2ccc(/C=C3\C(=O)Nc4ccccc43)cc2)nn1
HT-29
  IC50: 8.71 µM
MKN-45
  IC50: 9.77 µM
HUVEC [1]
  IC50: 14.7 µM
[2]
  IC50: 0.111 µM

## O=C1Nc2ccc(F)cc2/C1=C/c1ccc(-c2cn(-c3ccccc3F)nn2)cc1
HT-29
  IC50: 8.98 µM
MKN-45
  IC50: 8.51 µM
HUVEC [1]
  IC50: 14.4 µM
[2]
  IC50: 0.14 µM

## Cc1ccc(-n2cc(-c3ccc(/C=C4\C(=O)Nc5ccccc54)cc3)nn2)cc1
HT-29
  IC50: 1.61 µM
Danio rerio [3]
  inhibition: Active
HUVEC [4]
  Activity: Dose-Dependent Effect
MKN-45
  IC50: 1.92 µM
HUVEC [1]
  IC50: 7.94 µM
HUVEC [5]
  Activity: Dose-Dependent Effect
Danio rerio [6]
  inhibition: Active

## O=C1Nc2ccccc2/C1=C/c1ccc(-c2cn(-c3ccccc3Cl)nn2)cc1
HT-29
  IC50: > 20 µM
MKN-45
  IC50: > 20 µM
HUVEC [1]
  IC50: > 20 µM
[2]
  IC50: > 0.2 µM

## O=C1Nc2ccccc2/C1=C/c1ccc(-c2cn(-c3cccc(F)c3)nn2)cc1
HT-29
  IC50: > 20 µM
MKN-45
  IC50: > 20 µM
HUVEC [1]
  IC50: > 20 µM
[2]
  IC50: > 0.2 µM

## O=C1Nc2ccc(F)cc2/C1=C/c1ccc(-c2cn(-c3ccc(F)cc3)nn2)cc1
HT-29
  IC50: > 20 µM
MKN-45
  IC50: > 20 µM
HUVEC [1]
  IC50: > 20 µM
[2]
  IC50: 0.193 µM

## N#Cc1ccccc1-n1cc(-c2ccc(C=C3C(=O)Nc4ccc(F)cc43)cc2)nn1
HT-29
  IC50: 14 µM
MKN-45
  IC50: 15.2 µM
HUVEC [1]
  IC50: > 20 µM
[2]
  IC50: 0.187 µM

## N#Cc1ccc(-n2cc(-c3ccc(C=C4C(=O)Nc5ccccc54)cc3)nn2)cc1
HT-29
  IC50: 15.8 µM
MKN-45
  IC50: > 20 µM
HUVEC [1]
  IC50: > 20 µM
[2]
  IC50: 0.179 µM

## O=C1Nc2ccccc2/C1=C/c1ccc(-c2cn(-c3ccccc3F)nn2)cc1
HT-29
  IC50: 10.5 µM
MKN-45
  IC50: 12.5 µM
HUVEC [1]
  IC50: 19.3 µM
[2]
  IC50: 0.115 µM
